# A selection: hits, their analogues and other compounds. The true share with any hit is near 2.3%.
# OXTR potentiator: potentiates the human oxytocin receptor response; activation, % at 3 µM; 320,000 compounds, 0.061% hits; AID 2445; CHO-OTR cells, Fluo-8 calcium fluorescence, potentiator mode; 0% = oxytocin EC15, 100% = EC100; P30559;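 active means activation above that plate's cutoff, the mean activation of tested compounds plus 3 SD, cut at about 6.6% in these data, passing the limit was not always enough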;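 further: 100% uses oxytocin at 75 nM as the full agonist control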
# Target sequence (P30559 whole entry, looked up): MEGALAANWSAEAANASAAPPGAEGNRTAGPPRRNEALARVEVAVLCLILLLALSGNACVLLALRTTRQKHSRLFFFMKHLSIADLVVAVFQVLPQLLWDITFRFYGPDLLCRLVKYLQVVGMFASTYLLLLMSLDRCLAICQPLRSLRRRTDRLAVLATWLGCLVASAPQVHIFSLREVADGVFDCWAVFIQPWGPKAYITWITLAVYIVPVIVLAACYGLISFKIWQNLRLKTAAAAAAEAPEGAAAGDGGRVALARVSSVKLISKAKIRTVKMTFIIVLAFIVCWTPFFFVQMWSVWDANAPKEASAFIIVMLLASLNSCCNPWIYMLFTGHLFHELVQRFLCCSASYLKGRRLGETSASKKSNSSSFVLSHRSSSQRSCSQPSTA
#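 Assay system: CHO cell line stably expressing human OTR | Also added: Oxytocin at about EC15, sub-maximal agonist stimulus | Times: Compound 6 min at room temperature before oxytocin, 100 s read | Measured by: Fluo-8 intracellular calcium fluorescence, ex 470-495, em 515-575 nm | Controls: EC15 oxytocin alone as 0%, 75 nM oxytocin as 100%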
# V1aR counter: activates human V1a receptor in oxytocin agonist counter-screen; AID 2797; 320,000 compounds, 0.25% hits; P37288; activation, % at 3 µM; CHO-V1R cells, Fluo-8 calcium fluorescence, agonist mode; 0% DMSO, 100% 3 nM vasopressin;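 active means activation above the mean activation of all tested compounds plus 3 SD, per screening run, cut at about 20% in these data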;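 further: signal is peak over basal fluorescence ratio across a 100 second FLIPR read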
# Target sequence (P37288 whole entry, looked up): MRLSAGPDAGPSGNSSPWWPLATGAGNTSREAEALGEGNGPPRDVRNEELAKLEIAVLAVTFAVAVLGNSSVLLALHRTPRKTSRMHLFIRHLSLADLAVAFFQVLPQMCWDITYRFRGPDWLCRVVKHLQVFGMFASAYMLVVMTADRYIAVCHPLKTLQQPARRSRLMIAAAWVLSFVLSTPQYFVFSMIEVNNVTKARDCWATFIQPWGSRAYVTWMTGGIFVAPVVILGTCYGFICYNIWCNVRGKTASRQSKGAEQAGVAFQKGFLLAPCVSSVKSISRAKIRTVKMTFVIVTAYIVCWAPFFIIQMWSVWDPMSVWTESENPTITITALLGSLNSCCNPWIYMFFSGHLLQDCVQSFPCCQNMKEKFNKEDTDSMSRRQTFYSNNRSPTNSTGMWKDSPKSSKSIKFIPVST
# OXTR agonist: human OXTR agonism. P30559. CHO-OTR cells, Fluo-8 calcium fluorescence; normalized: DMSO 0%, oxytocin 100%. activation, % at 3 µM. 320,000 compounds, 0.32% hits. AID 2435;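 active means activation above the mean of all tested compounds plus 3 SD, cutoff set per screening run, cut at about 20% in these data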;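 further: peak over basal fluorescence ratio from a 100 s FLIPR kinetic read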
# TAAR1 agonist: human TAAR1 agonism; Q96RJ0; activation, % at 3 µM; AID 624467; 360,000 compounds, 0.99% hits; CHO RD-HGA16 TAAR1, Fluo-8 calcium fluorescence; vehicle wells 0%, saturating PEA agonist 100%;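 active means activation above the mean activation of all test compounds in the run plus 3 SD, cut at about 38% in these data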
#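 Test system: RD-HGA16 (CHO) cells co-expressing Gα16 and hTAAR1 | Doses: Single dose, 3 µM | Schedule: 17-24 h seeding, 75 min 37 °C dye, 30 min RT | Evaluation: % activation from peak over basal fluorescence ratio, DMSO-to-PEA scaled | Technique: Kinetic Fluo-8 calcium fluorescence | Benchmarks: Low control DMSO, high control PEA (EC100)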
# TAAR1 antagonist: human TAAR1 antagonism | Q96RJ0 | CHO RD-HGA16 TAAR1, Fluo-8 calcium fluorescence, antagonist | inhibition, % at 3 µM | 360,000 compounds, 1.5% hits;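 active means inhibition above a per-plate cutoff, the mean inhibition of test compounds on that plate plus 3 SD, cut at about 49% in these data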;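 further: 0% = DMSO plus EC80 beta-PEA response and 100% = DMSO alone without agonist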
#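 Test system: hTAAR1-expressing CHO RD-HGA16 cells, Gα16-coupled; Probe or stimulus: EC80 β-phenethylamine stimulus; Compound dosing: single nominal final test compound concentration of 3 µM; Timing: 140 s kinetic read after compound, 140 s after agonist; Signal: Fluo-8 calcium-sensitive fluorescence; Measure: % inhibition of agonist calcium response; Controls: DMSO and EC80 PEA controls.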
# OXTR ag confirm: human OXTR agonism, confirmation. shares compounds with OXTR agonist. CHO-OTR cells, Fluo-8 calcium fluorescence, agonist. activation, % at 3 µM. 390 compounds, 20% hits. AID 434963;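 active means mean activation above about 20% derived from the earlier single-dose screen, limit read from the data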;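 further: peak over minimum fluorescence ratio per well during a 100 second FLIPR read; 0% = DMSO alone and 100% = oxytocin high control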
# V1aR counter 3x: V1R agonism in triplicate, counter-screen for OXTR agonists. shares compounds with OXTR agonist. CHO-V1R cells, Fluo-8 calcium fluorescence, agonist. activation, % at 3 µM. 390 compounds, 10% hits;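 active means mean activation over triplicate exceeds the hit threshold set in the earlier primary screen, cut at about 20% in these data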;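 further: peak over basal fluorescence ratio within a 100 second read; 0% = DMSO alone and 100% = 3 nM vasopressin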
# OXTR pot confirm: human OXTR potentiation, confirmation; CHO-OTR cells, Fluo-8 calcium fluorescence; scaled from low-dose to maximal oxytocin; activation, % at 3 µM; 180 tested, under 10 active; shares compounds with OXTR potentiator;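 active means mean percent activation over triplicates above a cutoff set from solvent-only control plates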;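 further: compounds tested in the presence of an EC15 dose of oxytocin; 0% = EC15 oxytocin with DMSO and 100% = EC100 oxytocin with DMSO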
# V1aR agonist cf: human V1a receptor agonism, confirmation; shares compounds with V1aR counter; CHO-V1R cells, Fluo-8 calcium fluorescence, agonist; activation, % at 3 µM; 180 compounds, 20% hits; AID 434964;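 active means average activation exceeds primary screen hit cutoff, cut at about 21% in these data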;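 further: peak over basal fluorescence ratio during a 100 s FLIPR read; 0% = DMSO only wells and 100% = 3 nM vasopressin wells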
# OXTR counter: OXTR agonism, counter-screen for V1R agonists. shares compounds with V1aR counter. CHO-OTR cells, Fluo-8 calcium fluorescence, agonist. activation, % at 3 µM. 180 compounds, 10% hits;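 active means mean activation over three repeats above the cutoff from the earlier oxytocin receptor agonist screen, cut at about 20% in these data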;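 further: peak over minimum fluorescence ratio within a 100 second FLIPR read; 0% = DMSO only wells and 100% = oxytocin high control wells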
# TAAR1 nonsel count: nonselective antagonist in TAAR1 antagonist counter-screen | shares compounds with TAAR1 antagonist | counterscreen cell line, calcium fluorescence, antagonist mode | inhibition, % at 3 µM | 2,400 compounds, 77% hits; in the data active means inhibition above about 22%;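 further: CHO-Ga16 host cells stimulated with ATP at an EC80 level; 0% = agonist EC80 plus vehicle and 100% = vehicle without agonist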
# TAAR1 antag conf: human TAAR1 antagonism, confirmed; shares compounds with TAAR1 antagonist; TAAR1-expressing cells, fluorescence antagonist read-out; inhibition, % at 3 µM; 2,400 compounds, 40% hits; AID 651785; in the data active means inhibition above about 49%;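 further: CHO-Ga16 host cells challenged with agonist PEA near its EC80; 0% = agonist at EC80 plus vehicle and 100% = vehicle with no agonist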
# Ga16 nonsel ag: counter-screen for TAAR1 antagonists: nonselective Ga16 agonists. activation, % at 3 µM. 2,400 compounds, 18% hits. shares compounds with TAAR1 antagonist. Ga16-expressing cells, calcium fluorescence, agonist counterscreen; in the data active means activation above about 12%;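 further: 0% = vehicle wells and 100% = saturating stimulus response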
# TAAR1 ag count: TAAR1 agonism, antagonist counter-screen | shares compounds with TAAR1 antagonist | hTAAR1 cell line, fluorescence activation, agonist mode | activation, % at 3 µM | 2,400 compounds, 2% hits | AID 651955; in the data active means activation above about 37%;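 further: CHO cells stably expressing TAAR1 with calcium dye readout; 0% = DMSO vehicle and 100% = full agonist response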
# Numbers without * were called inactive; / = no result shown.
SMILES,OXTR potentiator,V1aR counter,OXTR agonist,TAAR1 agonist,TAAR1 antagonist,TAAR1 nonsel count,TAAR1 antag conf,Ga16 nonsel ag,TAAR1 ag count,others
O=C1NC(=O)C(Cc2ccccc2)(Cc2ccccc2)C(=O)N1Cc1ccccc1,/,/,/,0,60*,13,35,1,4,
CN1CCN(c2ccc([N+](=O)[O-])c(SCCO)c2)CC1,12*,0,4,1,-9,/,/,/,/,OXTR pot confirm=-8
CCOP(=S)(OCC)Oc1cc(C)nc(C(C)C)n1,/,/,/,-1,-1,/,/,/,/,
COC(=O)C1=C(c2ccc(F)cc2OCc2ccccc2)C[C@@H]2CC[C@H]1N2C(=O)NCCOc1ccccc1,-4,2,1,11,69*,21,41,13*,13,
COc1ccc(-n2c(/C=C/c3ccc(O)cc3)nc3ccccc3c2=O)cc1,-4,2,2,8,66*,30*,29,5,3,
Cc1ccc(S(=O)(=O)N[C@@H](CCCCN)C(=O)CCl)cc1,1,0,1,4,-9,/,/,/,/,
Cc1nc2ccccc2c(=O)n1-c1ccc(-c2ccccc2)cc1,-14,2,-1,12,50*,23*,48,6,10,
COc1cccc(NP(=O)(Oc2ccc(Cl)cc2)Oc2ccc(Cl)cc2)c1,-10,1,-1,6,59*,14,48,6,11,
Cc1ccc(NP(=O)(Oc2ccccc2F)Oc2ccccc2F)cc1C,-5,0,2,13,13,/,/,/,/,
COc1ccc(-n2nnnc2C(CCc2ccccc2)N2CCC(n3c(=O)[nH]c4ccccc43)CC2)cc1 (configuration not stated),/,/,/,7,57*,9,39,5,4,
CCCCn1nnnc1C(CCSC)N1CCC(n2c(=O)[nH]c3ccccc32)CC1 (configuration not stated),/,/,/,17,65*,29*,54*,10,27,
CCOC(=O)CNC(=O)N1Cc2cc(Br)ccc2-n2nncc2C1,/,/,/,-1,4,/,/,/,/,
Cc1ccc(C(C)C)c(OCC#CCN2CCCC2)c1,2,-1,0,13,-20,/,/,/,/,
COC(=O)C1=C(c2ccc(F)cc2OCc2ccccc2)C[C@@H]2CC[C@H]1N2C(=O)NCc1ccc(OC)cc1,-6,2,-1,13,62*,21,45,4,4,
Cc1ccc2c(c1)C1CN(C)CCC1N2C(=O)Nc1cccc(Cl)c1 (configuration not stated),-12,20,30*,34,22,/,/,/,/,OXTR ag confirm=8;V1aR counter 3x=5
COC(/C(C)=C/C=C/C(C)=C/c1coc(C)n1)C(C)C1CC(O)C2(C)OC2C=CC(C)C2CC(CC(=O)O2)CC2OC2C(=O)O1 (configuration not stated),/,/,/,0,5,/,/,/,/,
Nc1nc(N)c2cnnn2n1,/,/,/,1,-9,/,/,/,/,
CCOc1cc2c(cc1OCC)-n1cccc1C(c1cc(C)c(OC)cc1C)NC2 (configuration not stated),-5,29*,2,2,-5,/,/,/,/,V1aR agonist cf=0;OXTR counter=0
CCOP(=O)(OCC)c1ccc(OP(=O)(c2cccc([N+](=O)[O-])c2)c2cccc([N+](=O)[O-])c2)cc1,-2,1,-1,5,-17,/,/,/,/,
COc1cccc(NC(=O)[C@@H](NC(=O)N2C[C@H]3C[C@@H](C2)c2cccc(=O)n2C3)C(C)C)c1,11*,0,3,3,-4,/,/,/,/,OXTR pot confirm=-1
CCCCn1nnnc1C(C1CC1)N1CCC(n2c(=O)[nH]c3ccccc32)CC1 (configuration not stated),/,/,/,15,73*,24*,45,10,20,
Cc1[nH]c2ccc(OC(F)(F)F)cc2c1CCNCc1cccc([N+](=O)[O-])c1,-7,10,20*,44*,49*,/,/,/,/,OXTR ag confirm=13;V1aR counter 3x=8
CN1Cc2c(c(C#N)c(N)n(C)c2=S)CC1(C)C,-2,1,1,/,/,/,/,/,/,
O=c1[nH]c2ccccc2n1C1CCN(C(c2ccnc3ccccc23)c2nnnn2-c2ccc3c(c2)OCCO3)CC1 (configuration not stated),/,/,/,18,66*,11,48,13*,48*,
COc1ccc2c(c1)CC1(CN2C)C(=O)NC(=O)N(CCc2ccccc2)C1=O (configuration not stated),-10,1,-1,4,9,/,/,/,/,
O=C1CC(=O)N(Cc2ccccc2)C(=O)N1Cc1ccccc1,/,/,/,1,-15,/,/,/,/,
COc1ccc(CC(C)NCCC(c2ccccc2)c2ccccc2)cc1 (configuration not stated),-18,12,21*,42*,43,/,/,/,/,OXTR ag confirm=9;V1aR counter 3x=4
CC[C@@H](O)C[C@H]1CCC[C@@]2(C[C@@H]3OC(=O)/C=C/[C@@](C)(O)[C@@H](O)[C@H](C)[C@@H](O)[C@H](OC4CCC(N(C)C)C(C)O4)[C@@H](O)[C@](C)(O)CCCCC/C=C/[C@@H]4CC(C)(C)O[C@@]4(O)C[C@H](O2)[C@H]3C)O1 (some centres not stated),/,/,/,17,-11,/,/,/,/,
O=P(Nc1cccc(F)c1)(Oc1ccccc1F)Oc1ccccc1F,-2,1,-3,3,90*,29*,67*,11,9,
CC1(C)C(=O)CC[C@@]2(C)C1=CCC1C2CC[C@]2(C)C(=O)CCC12 (some centres not stated),-11,6,4,2,-5,/,/,/,/,

# Screening results (PubChem)
